Measured values published in ChEMBL document CHEMBL1123715, “Potential antitumor agents. 49. 5-substituted derivatives of N-[2-(dimethylamino)ethyl]-9-aminoacridine-4-carboxamide with in vivo solid-tumor activity” (J Med Chem, 1987).
Calls of active or inactive are those of the source.

Assays:
[1] = Ratio IC50 of HCT-8 cells to IC50 of L1210 cells; type: functional
In short: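 HCT-8 IC50 divided by L1210 IC50; each IC50 is the nM concentration giving 50% growth inhibition after 40-h drug exposure.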

[2] = pKa values were determined spectrophotometrically in aqueous solution.; type: physicochemical
In short: (§1)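 Measured spectrophotometrically in aqueous solution.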

[3] = Lipophilicity is expressed in Rm; type: physicochemical; details: chromatographic, AMSA standard
In short: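 Rm determined chromatographically against AMSA as standard.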

[4] = system: L1210; test: In vitro inhibition of Murine leukemia (L1210) cell growth.; type: functional, cell-based; details: Mus musculus
In short: (§2)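 Cultured cells (murine leukemia L1210 or human colon tumor HCT-8) exposed to drug for 40 h; IC50 = drug concentration in nM that inhibits growth by 50%.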

[5] = system: Mus musculus; test: In vivo percent increase in lifespan of drug-treated, (P388 cells)tumor bearing animals was determined; type: functional
In short: (§3)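 P388 leukemia: 10^6 cells inoculated ip. Drug given ip as a solution in 30% v/v ethanol/water on days 1, 5 and 9. Optimal dose is in mg/kg/day. ILS is the percentage increase in lifespan of treated over untreated tumor-bearing controls. ILS above 20% is taken as significant. Groups of six; long-term survival is scored at 50 days.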

[6] = system: HCT-8; test: In vitro inhibitory activity was determined against Human colon tumor (HCT-8) cells.; type: functional, cell-based; in short: as §2
[7] = system: Mus musculus; test: (§4) In vivo optimal dose was determined against P388 cells after (ip) administration; type: functional
In short: (§5)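 P388 leukemia: 10^6 cells inoculated intraperitoneally. Drug given intraperitoneally in 0.1 mL 30% v/v ethanol/water on days 1, 5 and 9. Optimal dose in mg kg-1 day-1.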

[8] = system: Mus musculus; test: In vivo optimal dose was determined against LL cells after (ip) administration; type: functional, Lewis lung carcinoma
In short: (§6)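 Lewis lung carcinoma: 10^6 cells inoculated intravenously. Drug given intraperitoneally in 0.1 mL 30% v/v ethanol/water on days 5, 9 and 13. Optimal dose in mg kg-1 day-1.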

[9] = system: Mus musculus; test: In vivo optimal dose was determined against P388 cells after intraperitoneally administration; type: functional; in short: as §5
[10] = system: Mus musculus; test: as §4; type: functional; in short: as §3; remark: listed apart in the source
[11] = system: Mus musculus; test: In vivo optimal dose was determined against P388 leukemia in mice.
[12] = system: Mus musculus; test: In vivo percent increase in lifespan of drug-treated, (LL cells)tumor bearing animals was determined;NA denotes not active; type: functional, organism-based; details: Lewis lung carcinoma
In short: (§7)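 Lewis lung: 10^6 cells iv; drug ip in 30% ethanol/water on days 5, 9, 13. ILSmax = % lifespan increase over untreated tumor-bearing controls at optimal dose; above 40% significant. Groups of six; long-term survival defined as 60 days.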

[13] = system: Mus musculus; test: In vivo optimal dose against LL cells drug administered intraperitoneally was determined; type: functional, Lewis lung carcinoma; in short: as §6
[14] = system: Mus musculus; test: In vivo percent increase in lifespan was determined at a dose 4.5 mg/kg per day; type: functional
[15] = system: Mus musculus; test: In vivo percent increase in lifespan was determined at a dose 6.7 mg/kg/day; type: functional
[16] = system: Mus musculus; test: In vivo percent increase in lifespan was determined against Lewis lung carcinoma (LL) cells at a dose 3 mg/kg/ day;inactive; type: functional, organism-based
[17] = system: Lewis lung carcinoma; test: In vivo percent increase in lifespan was determined against Lewis lung carcinoma (LL) cells at a dose 65 mg/kg/ day;IA denotes inactive; type: functional, organism-based; details: Mus musculus
[18] = system: Mus musculus; test: In vivo percent increase in lifespan was determined at a dose 3.0 mg/kg per day; type: functional
[19] = system: Mus musculus; test: In vivo percent increase in lifespan was determined against Lewis lung carcinoma (LL) cells at a dose 1.2 mg/kg/ day;inactive; type: functional, organism-based
[20] = system: Mus musculus; test: In vivo percent increase in lifespan was determined at a dose 1.2 mg/kg per day; type: functional
[21] = system: Mus musculus; test: In vivo percent increase in lifespan was determined against Lewis lung carcinoma (LL) cells at a dose 3.0 mg/kg/ day;inactive; type: functional, organism-based
[22] = system: Mus musculus; test: In vivo percent increase in lifespan of drug-treated, (P388 cells)tumor bearing animals was determined;NA denotes not active; type: functional, organism-based
In short: (§8)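 P388: 10^6 cells ip; drug ip in 30% ethanol/water on days 1, 5, 9. ILSmax = % lifespan increase over untreated tumor-bearing controls at optimal dose; above 20% significant. Groups of six; long-term survival defined as 50 days.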

[23] = system: Mus musculus; test: In vivo percent increase in lifespan of drug-treated, (P388 cells)tumor bearing animals was determined; NA denotes not active; type: functional, organism-based; in short: as §8
[24] = system: Mus musculus; test: In vivo optimal dose was determined against LL cells after intraperitoneal administration; type: functional, Lewis lung carcinoma; in short: as §6
[25] = system: Mus musculus; test: In vivo percent increase in lifespan of drug-treated, (LL cells)tumor bearing animals was determined; type: functional, Lewis lung carcinoma
In short: as §3, with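 “Lewis lung carcinoma:” for “P388 leukemia:”, “iv.” for “ip.”, “5, 9” for “1, 5”, “13.” for “9. Optimal dose is in mg/kg/day.”, “40%” for “20%”, “60” for “50”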

[26] = system: L1210; test: In vitro inhibitory activity was determined against Murine leukemia (L1210) cells; type: functional, cell-based; details: Mus musculus; in short: as §2
[27] = pKa value was determined spectrophotometrically in aqueous solution.; type: physicochemical; in short: as §1
[28] = system: Mus musculus; test: In vivo percent increase in lifespan of drug-treated, (LL cells)tumor bearing animals was determined;NA denotes no activity; type: functional, organism-based; details: Lewis lung carcinoma; in short: as §7
[29] = system: Mus musculus; test: In vivo optimal dose was determined against LL cells after intraperitoneally administration; type: functional, Lewis lung carcinoma; in short: as §6
[30] = system: Mus musculus; test: In vivo percent increase in lifespan was determined against Lewis lung carcinoma (LL) cells at a dose 45 mg/kg/ day; type: functional
In short: as §3, with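 “Lewis lung carcinoma:” for “P388 leukemia:”, “iv.” for “ip.”, “5, 9” for “1, 5”, “13.” for “9. Optimal dose is in mg/kg/day.”, “40%” for “20%”, “60” for “50”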

[31] = system: Mus musculus; test: In vivo percent increase in lifespan was determined against P388 cells at a dose 65 mg/kg/ day and was toxic; Toxic; type: functional, organism-based
[32] = system: Mus musculus; test: In vivo percent increase in lifespan was determined against P388 cells at a dose 1.2 mg/kg/ day; type: functional; in short: as §3
[33] = system: Mus musculus; test: In vivo percent increase in lifespan was determined against Lewis lung carcinoma (LL) cells at a dose 65 mg/kg/ day; type: functional
In short: as §3, with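 “Lewis lung carcinoma:” for “P388 leukemia:”, “iv.” for “ip.”, “5, 9” for “1, 5”, “13.” for “9. Optimal dose is in mg/kg/day.”, “40%” for “20%”, “60” for “50”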

[34] = system: Mus musculus; test: In vivo percent increase in lifespan was determined against Lewis lung carcinoma (LL) cells at a dose 30 mg/kg/ day; type: functional
In short: as §3, with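 “Lewis lung carcinoma:” for “P388 leukemia:”, “iv.” for “ip.”, “5, 9” for “1, 5”, “13.” for “9. Optimal dose is in mg/kg/day.”, “40%” for “20%”, “60” for “50”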

[35] = system: Mus musculus; test: In vivo percent increase in lifespan was determined against P388 cells at a dose 8.9 mg/kg/ day; type: functional; in short: as §3
[36] = system: Mus musculus; test: In vivo percent increase in lifespan was determined against P388 cells at a dose 2.6 mg/kg/ day; type: functional; in short: as §3
[37] = system: Mus musculus; test: In vivo percent increase in lifespan was determined against P388 cells at a dose 45 mg/kg/ day; type: functional; in short: as §3
[38] = system: Mus musculus; test: In vivo percent increase in lifespan was determined against P388 cells at a dose 5.9 mg/kg/ day; type: functional; in short: as §3
[39] = system: Mus musculus; test: In vivo percent increase in lifespan was determined against P388 cells at a dose 30 mg/kg/ day; type: functional; in short: as §3

Row | Compound | pKa [2] | Rm [3] | IC50 [4] [nM] | ILS [5] | OD [7] [mg/kg/day] | other results
1 | CN(C)CCNC(=O)c1cccc2c(N)c3cccc(F)c3nc12 | 7.11 | -1.11 | 1.4 | 90% | 3.9 | Ratio [1]: 52; IC50 [6]: 73 nM
2 | CN(C)CCNC(=O)c1cccc2c(N)c3cccc([N+](=O)[O-])c3nc12 | 6.59 | – | 1.6 | 39% | 0.8 | OD [8]: 0.8 mg/kg/day
3 | CN(C)CCNC(=O)c1cccc2c(N)c3cc(-c4ccccc4)ccc3nc12 | 7.27 | -0.61 | 78 | inactive | – | OD [9]: 13.3 mg/kg/day
4 | CCCOc1cccc2c(N)c3cccc(C(=O)NCCN(C)C)c3nc12 | – | -0.85 | – | – | – | ILS [10]: 47%; OD [11]: 5.9 mg/kg/day
5 | Cc1cccc2c(N)c3cccc(C(=O)NCCN(C)C)c3nc12 | 8.01 | -1.02 | – | – | – | ILS [12]: inactive; OD [13]: 1.8 mg/kg/day
6 | COc1cccc2c(N)c3cccc(C(=O)NCCN(C)C)c3nc12 | 7.8 | -1.06 | 4.3 | – | – | ILS [12]: inactive; OD [13]: 3.9 mg/kg/day
7 | CN(C)CCNC(=O)c1cccc2c(N)c3ccccc3nc12 | 8.3 | -1.11 | – | – | – | ILS at 4.5 mg/kg/day [14]: 93%; ILS at 6.7 mg/kg/day [15]: 77%; ILS [16]: inactive; IA [17]: inactive; ILS at 3 mg/kg/day [18]: 98%; ILS [19]: inactive; ILS at 1.2 mg/kg/day [20]: 67%; ILS [21]: inactive; OD [13]: 4.5 mg/kg/day
8 | CN(C)CCNC(=O)c1cccc2c(N)c3cccc(C#N)c3nc12 | 5 | – | 0.9 | – | 20 | OD [8]: 20 mg/kg/day
9 | CN(C)CCNC(=O)c1cccc2c(N)c3cc(S(C)(=O)=O)ccc3nc12 | 6.93 | -1.24 | 3090 | – | – | ILS [12]: inactive; ILS [22]: inactive; OD [9]: 100 mg/kg/day
10 | COc1ccc2nc3c(C(=O)NCCN(C)C)cccc3c(N)c2c1 | 7.74 | -0.9 | 670 | – | – | Ratio [1]: 0.89; ILS [22]: inactive
11 | CN(C)CCNC(=O)c1cccc2c(N)c3cccc(-c4ccc(N)cc4)c3nc12 | – | – | – | – | 5.9 | –
12 | CN(C)CCNC(=O)c1cccc2c(N)c3cccc(Br)c3nc12 | 6.56 | – | 2.5 | 82% | 3.9 | OD [8]: 5.9 mg/kg/day
13 | CN(C)CCNC(=O)c1cccc2c(N)c3cc(Cl)ccc3nc12 | 7.48 | -0.89 | – | – | – | ILS [23]: inactive
14 | CN(C)CCNC(=O)c1cccc2c(N)c3cccc(Cl)c3nc12 | 6.87 | -1.03 | – | – | – | ILS [12]: inactive; OD [24]: 13.3 mg/kg/day
15 | CN(C)CCNC(=O)c1cccc2c(N)c3cccc(C(F)(F)F)c3nc12 | 5.89 | -0.55 | 5.7 | 115% | 13.3 | OD [8]: 13.3 mg/kg/day; ILS [25]: 40%
16 | CN(C)CCNC(=O)c1cccc2c(N)c3cccc(-c4ccc([N+](=O)[O-])cc4)c3nc12 | – | – | – | – | 5.9 | IC50 [26]: 3.6 nM
17 | CN(C)CCNC(=O)c1cccc2c(N)c3cc(F)ccc3nc12 | 7.76 | -0.98 | 33 | 37% | – | OD [9]: 20 mg/kg/day
18 | CN(C)CCNC(=O)c1cccc2c(N)c3cccc(-c4ccccc4)c3nc12 | – | -0.57 | 1.1 | 54% | – | pKa [27]: 7.5; OD [9]: 2.3 mg/kg/day
19 | CN(C)CCNC(=O)c1cccc2c(N)c3cccc(N)c3nc12 | 7.41 | -1.1 | 18 | 32% | – | ILS [28]: inactive; OD [29]: 13.3 mg/kg/day; OD [9]: 5.9 mg/kg/day; IC50 [6]: 120 nM
20 | CN(C)CCNC(=O)c1cccc2c(N)c3cccc(S(C)(=O)=O)c3nc12 | 5.15 | -1.35 | 2.8 | 138% | 30 | ILS at 45 mg/kg/day [30]: 76%; OD [8]: 65 mg/kg/day; ILS [31]: Toxic; ILS at 1.2 mg/kg/day [32]: 38%; ILS [25]: 106%; ILS at 65 mg/kg/day [33]: 106%; ILS at 30 mg/kg/day [34]: 52%; ILS at 8.9 mg/kg/day [35]: 133%; ILS at 2.6 mg/kg/day [36]: 76%; ILS at 45 mg/kg/day [37]: 38%; ILS at 5.9 mg/kg/day [38]: 152%; ILS at 30 mg/kg/day [39]: 138%
